Laboratory results from ChEMBL document CHEMBL4715715, “Synthesis and biological evaluation of arylcinnamide linked combretastatin-A4 hybrids as tubulin polymerization inhibitors and apoptosis inducing agents” (Bioorg Med Chem Lett, 2016).

How the values were obtained:
HOP-62 = assay: Antiproliferative activity against human HOP-62 cells assessed as cell growth inhibition measured after 48 hrs by SRB assay; type: functional
In short: (§1)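 Sulforhodamine B (SRB) cell-staining assay across a panel of human cancer lines. Growth inhibition is reported as GI50.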

MCF7 [1] = assay: Induction of apoptosis in human MCF7 cells assessed as late apoptotic cell population at 50 nM measured after 48 hrs by Annexin V-FITC/PI staining based flow cytometry (reference value: 1 %)
MCF7 [2] = assay: Induction of apoptosis in human MCF7 cells assessed as late apoptotic cells at 50 nM measured after 48 hrs by annexinV-FITC/propidium iodide staining based flow cytometry (reference value: 0.6 %)
MCF7 [3] = assay: Induction of apoptosis in human MCF7 cells assessed as early apoptotic cells at 50 nM measured after 48 hrs by annexinV-FITC/propidium iodide staining based flow cytometry (reference value: 4.4 %); type: functional
In short: (§2)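 MCF-7 cells were treated at 50 and 100 nM for 48 h. Annexin V-FITC/PI dual staining was read by flow cytometry. Cells were quadrant-gated as UL, UR, LL and LR, with untreated control alongside.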

MCF7 [4] = assay: Cell cycle arrest in human MCF7 cells assessed as accumulation at S phase at 100 nM measured after 48 hrs by propidium iodide staining based flow cytometry (reference value: 3.1 %); type: functional
Sus scrofa = species on record: Sus scrofa; assay: Inhibition of porcine brain tubulin polymerization at 3 uM measured after 1 hr in presence of GTP by fluorescence assay relative to control; type: tissue-based
In short: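 Tubulin polymerization was followed by fluorescence (excitation 360 nm, emission 420 nm) for 1 h at 37 °C. Compounds were at 3 μM final, with and without compound. Values are mean ± SD of two experiments done in triplicate.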

SK-OV-3 = assay: Antiproliferative activity against human SK-OV-3 cells assessed as cell growth inhibition measured after 48 hrs by SRB assay; type: functional; in short: as §1
MIA PaCa-2 = assay: Antiproliferative activity against human MIA Paca-2 cells assessed as cell growth inhibition measured after 48 hrs by SRB assay; type: functional; in short: as §1
MCF7 [5] = assay: Induction of apoptosis in human MCF7 cells assessed as early apoptotic cell population at 100 nM measured after 48 hrs by Annexin V-FITC/PI staining based flow cytometry (reference value: 0.7 %)
MCF7 [6] = assay: Cell cycle arrest in human MCF7 cells assessed as accumulation at G2/M phase at 50 nM measured after 48 hrs by propidium iodide staining based flow cytometry (reference value: 8.44 %); type: functional
In short: (§3)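 MCF-7 cells were treated at 50 and 100 nM for 48 h. Cell-cycle phase distribution (sub-G1, G0/G1, S, G2/M %) was read by flow cytometry against untreated control.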

HeLa = assay: Antiproliferative activity against human HeLa cells assessed as cell growth inhibition measured after 48 hrs by SRB assay; type: functional; in short: as §1
MCF7 [7] = assay: Induction of apoptosis in human MCF7 cells assessed as late apoptotic cell population at 100 nM measured after 48 hrs by Annexin V-FITC/PI staining based flow cytometry (reference value: 1 %)
MCF7 [8] = assay: Cell cycle arrest in human MCF7 cells assessed as accumulation at S phase at 50 nM measured after 48 hrs by propidium iodide staining based flow cytometry (reference value: 3.1 %); type: functional; in short: as §3
MCF7 [9] = assay: Cell cycle arrest in human MCF7 cells assessed as accumulation at sub-G1 phase at 100 nM measured after 48 hrs by propidium iodide staining based flow cytometry (reference value: 2.4 %); type: functional
MCF7 [10] = assay: Antiproliferative activity against human MCF7 cells assessed as cell growth inhibition measured after 48 hrs by SRB assay; type: functional; in short: as §1
MCF7 [11] = assay: Induction of apoptosis in human MCF7 cells assessed as necrotic cells at 100 nM measured after 48 hrs by annexinV-FITC/propidium iodide staining based flow cytometry (reference value: 0.1 %); type: functional
MCF7 [12] = assay: Cell cycle arrest in human MCF7 cells assessed as accumulation at G0/G1 phase at 50 nM measured after 48 hrs by propidium iodide staining based flow cytometry (reference value: 85.3 %); type: functional; in short: as §3
MCF7 [13] = assay: Cell cycle arrest in human MCF7 cells assessed as accumulation at G0/G1 phase at 100 nM measured after 48 hrs by propidium iodide staining based flow cytometry (reference value: 85.3 %); type: functional
K562 = assay: Antiproliferative activity against human K562 cells assessed as cell growth inhibition measured after 48 hrs by SRB assay; type: functional; in short: as §1
MCF7 [14] = assay: Induction of apoptosis in human MCF7 cells assessed as live cells at 50 nM measured after 48 hrs by annexinV-FITC/propidium iodide staining based flow cytometry (reference value: 95 %)
[15] = Inhibition of porcine brain tubulin polymerization measured after 1 hr in presence of GTP by fluorescence assay; type: tissue-based, Sus scrofa
In short: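 Tubulin assembly followed by the rise in fluorescence (ex 360 nm, em 420 nm) over 1 h at 37 °C. Compounds tested at a final 3 μM with a reference control. IC50 defined as the concentration inhibiting 50% of tubulin assembly. Mean ± SD of two experiments in triplicate.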

MCF7 [16] = assay: Cell cycle arrest in human MCF7 cells assessed as accumulation at sub-G1 phase at 50 nM measured after 48 hrs by propidium iodide staining based flow cytometry (reference value: 2.4 %); type: functional; in short: as §3
DU-145 = assay: Antiproliferative activity against human DU-145 cells assessed as cell growth inhibition measured after 48 hrs by SRB assay; type: functional; in short: as §1
COLO 205 = assay: Antiproliferative activity against human COLO 205 cells assessed as cell growth inhibition measured after 48 hrs by SRB assay; type: functional; in short: as §1
MCF7 [17] = assay: Induction of apoptosis in human MCF7 cells assessed as late apoptotic cells at 100 nM measured after 48 hrs by annexinV-FITC/propidium iodide staining based flow cytometry (reference value: 0.6 %)
MCF7 [18] = assay: Induction of apoptosis in human MCF7 cells assessed as activation of caspase 9 at 100 nM measured after 48 hrs by fluorescence assay relative to control; type: functional
In short: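 MCF-7 breast cancer cells treated at 100 nM for 48 h. Caspase-9 activity compared with untreated control. Mean ± SD of two experiments each run in triplicate.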

MCF7 [19] = assay: Induction of apoptosis in human MCF7 cells assessed as early apoptotic cell population at 50 nM measured after 48 hrs by Annexin V-FITC/PI staining based flow cytometry (reference value: 0.7 %)
MCF7 [20] = assay: Cell cycle arrest in human MCF7 cells assessed as accumulation at G2/M phase at 100 nM measured after 48 hrs by propidium iodide staining based flow cytometry (reference value: 8.44 %); type: functional
MCF7 [21] = assay: Induction of apoptosis in human MCF7 cells assessed as live cells at 100 nM measured after 48 hrs by annexinV-FITC/propidium iodide staining based flow cytometry (reference value: 95 %)
MCF7 [22] = assay: Induction of apoptosis in human MCF7 cells assessed as early apoptotic cells at 100 nM measured after 48 hrs by annexinV-FITC/propidium iodide staining based flow cytometry (reference value: 4.4 %); type: functional
MCF7 [23] = assay: Induction of apoptosis in human MCF7 cells assessed as necrotic cells at 50 nM measured after 48 hrs by annexinV-FITC/propidium iodide staining based flow cytometry (reference value: 0.1 %); type: functional; in short: as §2

COc1ccc(/C=C\c2cc(OC)c(OC)c(OC)c2)c(NC(=O)/C=C/c2ccc(F)c(F)c2)c1O
GI50 (HOP-62): 43600 nM | Activity (MCF7 [1]): 22.8% | late apoptotic cells (MCF7 [2]): 2% | Activity (MCF7 [3]): 10.5% | Activity (MCF7 [4]): 0.52% | inhibition (Sus scrofa): 73.7% | GI50 (SK-OV-3): 29.8 µM | GI50 (MIA PaCa-2): 74 µM | Activity (MCF7 [5]): 6.2% | Activity (MCF7 [6]): 23.58% | GI50 (HeLa): 29.2 µM | Activity (MCF7 [7]): 26% | Activity (MCF7 [8]): 1.46% | Activity (MCF7 [9]): 3.07% | GI50 (MCF7 [10]): 31 nM | Activity (MCF7 [11]): 0.7% | Activity (MCF7 [12]): 70.02% | Activity (MCF7 [13]): 27.47% | GI50 (K562): 99 nM | live cells (MCF7 [14]): 86.4% | IC50 [15]: 1050 nM | Activity (MCF7 [16]): 2.99% | GI50 (DU-145): 45 nM | GI50 (COLO 205): 74.9 µM | late apoptotic cells (MCF7 [17]): 4.7% | fold change (FC) (MCF7 [18]): 2 | Activity (MCF7 [19]): 6.5% | Activity (MCF7 [20]): 66.13% | live cells (MCF7 [21]): 63.1% | Activity (MCF7 [22]): 31.4% | Activity (MCF7 [23]): 1.1%

COc1ccc(/C=C\c2cc(OC)c(OC)c(OC)c2)cc1O [COMBRETASTATIN A4]
GI50 (HOP-62): 150 nM | Activity (MCF7 [1]): 24.5% | late apoptotic cells (MCF7 [2]): 3.6% | Activity (MCF7 [3]): 30.2% | inhibition (Sus scrofa): 72.2% | GI50 (SK-OV-3): 31.6 µM | Activity (MCF7 [6]): 37.41% | GI50 (HeLa): 0.008 µM | Activity (MCF7 [8]): 1.43% | GI50 (MCF7 [10]): 33 nM | Activity (MCF7 [12]): 56.19% | GI50 (K562): 31 nM | live cells (MCF7 [14]): 65.7% | IC50 [15]: 1480 nM | Activity (MCF7 [16]): 2.71% | GI50 (DU-145): 46 nM | GI50 (COLO 205): 0.025 µM | Activity (MCF7 [19]): 3.6% | Activity (MCF7 [23]): 0.5%

COc1ccc(/C=C/C(=O)Nc2c(/C=C\c3cc(OC)c(OC)c(OC)c3)ccc(OC)c2O)cc1OC
GI50 (HOP-62): 90 nM | Activity (MCF7 [1]): 12% | late apoptotic cells (MCF7 [2]): 1.8% | Activity (MCF7 [3]): 8.4% | Activity (MCF7 [4]): 0.35% | inhibition (Sus scrofa): 69.2% | GI50 (SK-OV-3): 0.099 µM | GI50 (MIA PaCa-2): 29.9 µM | Activity (MCF7 [5]): 7.2% | Activity (MCF7 [6]): 15.25% | GI50 (HeLa): 7.5 µM | Activity (MCF7 [7]): 22.5% | Activity (MCF7 [8]): 2.86% | Activity (MCF7 [9]): 3.65% | GI50 (MCF7 [10]): 56 nM | Activity (MCF7 [11]): 0.7% | Activity (MCF7 [12]): 78.55% | Activity (MCF7 [13]): 28.16% | GI50 (K562): 94 nM | live cells (MCF7 [14]): 89% | IC50 [15]: 1970 nM | Activity (MCF7 [16]): 2.56% | GI50 (DU-145): 60 nM | GI50 (COLO 205): 0.099 µM | late apoptotic cells (MCF7 [17]): 2.3% | fold change (FC) (MCF7 [18]): 2 | Activity (MCF7 [19]): 0.8% | Activity (MCF7 [20]): 64.29% | live cells (MCF7 [21]): 82.2% | Activity (MCF7 [22]): 14.8% | Activity (MCF7 [23]): 0.9%

C=CCOc1cccc(/C=C/C(=O)Nc2c(/C=C\c3cc(OC)c(OC)c(OC)c3)ccc(OC)c2O)c1
GI50 (HOP-62): 60 nM | GI50 (SK-OV-3): 0.082 µM | GI50 (MIA PaCa-2): 0.098 µM | GI50 (HeLa): 0.0787 µM | GI50 (MCF7 [10]): 83 nM | GI50 (K562): 91 nM | GI50 (DU-145): 85 nM | GI50 (COLO 205): 18 µM

COc1ccc(/C=C\c2cc(OC)c(OC)c(OC)c2)c(NC(=O)/C=C/c2ccc(C(F)(F)F)cc2)c1O
GI50 (HOP-62): > 100000 nM | GI50 (SK-OV-3): > 100 µM | GI50 (MIA PaCa-2): > 100 µM | GI50 (HeLa): > 100 µM | GI50 (MCF7 [10]): 83700 nM | GI50 (K562): 58000 nM | GI50 (DU-145): > 100000 nM | GI50 (COLO 205): > 100 µM
